Values after ≈ are worked out from the molar mass of the structure shown.
Key:
[1] = molecular target: Phosphatidylinositol 4,5-bisphosphate 3-kinase catalytic subunit alpha isoform (Homo sapiens, UniProt P42336); assay: Inhibition of recombinant PI3K p110alpha using L-alpha-phosphatidylinositol as substrate and [gamma33P]ATP after 60 mins by thin layer chromatographic technique
In short: (§1)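 In-house recombinant enzyme (0.1 µg) with L-α-phosphatidylinositol in 40 mM Tris-HCl pH 7.4, 200 mM NaCl, 1 mM EDTA; DMSO 1% final. Started with 5 mM MgCl₂, 100 µM ATP plus [γ-³³P]ATP; 1 h at room temperature, stopped with 1 M HCl. Lipids extracted, separated by TLC, phosphorimaged. Nine inhibitor concentrations; two experiments, IC50 averaged.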

[2] = molecular target: Phosphatidylinositol 4,5-bisphosphate 3-kinase catalytic subunit beta isoform (Homo sapiens, UniProt P42338); assay: Inhibition of recombinant PI3K p110beta using L-alpha-phosphatidylinositol as substrate and [gamma33P]ATP after 60 mins by thin layer chromatographic technique; in short: as §1
Sequence of Phosphatidylinositol 4,5-bisphosphate 3-kinase catalytic subunit beta isoform (P42338 whole entry, canonical isoform): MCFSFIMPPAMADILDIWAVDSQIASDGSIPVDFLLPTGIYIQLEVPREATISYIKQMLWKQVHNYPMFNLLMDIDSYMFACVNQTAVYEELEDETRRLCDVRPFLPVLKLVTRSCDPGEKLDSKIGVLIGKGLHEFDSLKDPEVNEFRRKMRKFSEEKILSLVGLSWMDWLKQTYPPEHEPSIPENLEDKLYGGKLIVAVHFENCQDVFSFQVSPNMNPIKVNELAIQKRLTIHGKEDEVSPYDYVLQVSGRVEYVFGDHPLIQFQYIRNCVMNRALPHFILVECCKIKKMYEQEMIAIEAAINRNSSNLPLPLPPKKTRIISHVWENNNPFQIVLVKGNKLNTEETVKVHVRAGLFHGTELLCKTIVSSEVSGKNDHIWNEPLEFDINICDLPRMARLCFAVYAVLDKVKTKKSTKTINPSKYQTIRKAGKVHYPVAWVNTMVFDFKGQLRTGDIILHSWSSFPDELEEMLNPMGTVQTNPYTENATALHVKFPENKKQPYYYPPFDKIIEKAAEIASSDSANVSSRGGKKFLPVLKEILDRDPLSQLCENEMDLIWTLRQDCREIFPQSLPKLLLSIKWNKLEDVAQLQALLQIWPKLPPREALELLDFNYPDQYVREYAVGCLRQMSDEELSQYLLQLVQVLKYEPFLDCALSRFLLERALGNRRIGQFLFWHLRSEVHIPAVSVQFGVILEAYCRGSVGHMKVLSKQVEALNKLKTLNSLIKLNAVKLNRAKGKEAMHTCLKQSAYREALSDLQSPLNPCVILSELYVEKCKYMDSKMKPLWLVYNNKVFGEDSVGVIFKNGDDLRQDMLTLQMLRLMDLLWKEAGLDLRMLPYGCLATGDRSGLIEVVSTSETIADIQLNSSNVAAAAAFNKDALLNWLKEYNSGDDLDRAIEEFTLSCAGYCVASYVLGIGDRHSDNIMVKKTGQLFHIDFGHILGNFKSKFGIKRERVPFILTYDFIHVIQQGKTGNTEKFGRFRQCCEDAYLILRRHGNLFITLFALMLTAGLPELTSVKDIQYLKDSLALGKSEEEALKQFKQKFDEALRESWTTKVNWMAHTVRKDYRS

[3] = molecular target: T1, Phosphatidylinositol 4,5-bisphosphate 3-kinase catalytic subunit delta isoform (Homo sapiens, UniProt O00329); assay: Inhibition of recombinant PI3K p110delta using L-alpha-phosphatidylinositol as substrate and [gamma33P]ATP after 60 mins by thin layer chromatographic technique; in short: as §1
T1 sequence (O00329 whole entry): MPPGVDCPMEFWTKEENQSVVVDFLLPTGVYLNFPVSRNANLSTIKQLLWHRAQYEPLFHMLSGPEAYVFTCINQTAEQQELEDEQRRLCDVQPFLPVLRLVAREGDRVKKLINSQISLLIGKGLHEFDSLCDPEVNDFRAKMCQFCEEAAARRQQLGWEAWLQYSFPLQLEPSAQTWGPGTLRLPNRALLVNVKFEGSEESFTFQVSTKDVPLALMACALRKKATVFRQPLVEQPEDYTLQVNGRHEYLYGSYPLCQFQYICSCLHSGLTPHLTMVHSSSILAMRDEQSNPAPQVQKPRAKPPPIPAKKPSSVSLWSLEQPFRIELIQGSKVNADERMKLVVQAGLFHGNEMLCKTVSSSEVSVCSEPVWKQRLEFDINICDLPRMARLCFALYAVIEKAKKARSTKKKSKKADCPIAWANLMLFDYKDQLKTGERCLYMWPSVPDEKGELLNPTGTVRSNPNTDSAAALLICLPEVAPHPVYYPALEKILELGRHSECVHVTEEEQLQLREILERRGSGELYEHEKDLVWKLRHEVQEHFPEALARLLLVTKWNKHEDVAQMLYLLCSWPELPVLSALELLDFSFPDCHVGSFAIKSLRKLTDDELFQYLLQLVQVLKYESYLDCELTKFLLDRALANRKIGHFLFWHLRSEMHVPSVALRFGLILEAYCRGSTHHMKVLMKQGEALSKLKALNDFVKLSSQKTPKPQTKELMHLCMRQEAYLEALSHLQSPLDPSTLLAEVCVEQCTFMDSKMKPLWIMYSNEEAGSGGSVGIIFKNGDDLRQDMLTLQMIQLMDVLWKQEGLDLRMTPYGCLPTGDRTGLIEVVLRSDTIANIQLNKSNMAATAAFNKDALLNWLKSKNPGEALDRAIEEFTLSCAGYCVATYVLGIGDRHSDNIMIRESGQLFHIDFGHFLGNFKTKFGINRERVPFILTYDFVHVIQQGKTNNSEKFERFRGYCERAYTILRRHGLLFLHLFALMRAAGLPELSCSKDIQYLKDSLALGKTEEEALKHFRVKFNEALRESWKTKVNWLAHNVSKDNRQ

[4] = Cytotoxicity against human NZB5 cells assessed as inhibition of [3H]thymidine incorporation measured after 5 days; format: functional, cell-based
In short: (§2)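 Early-passage lines grown in α-MEM with insulin, transferrin, selenite and 5% FBS. Wells seeded with 1000 cells; inhibitor in dilution steps up to a maximum of 20. Five days under 5% O₂/5% CO₂/90% N₂, ³H-thymidine added for the last 6 h. Duplicates per dose; fit y = y₀ + ae^−bx; IC50 = 50% reduction in incorporation.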

[5] = Cytotoxicity against human NZOV9 cells harboring PI3K p110alpha Y1021C mutant assessed as inhibition of [3H]thymidine incorporation measured after 5 days; format: functional, cell-based; in short: as §2
[6] = Aqueous solubility of the compound; format: physicochemical; details: water
In short: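 Solid mixed with water to make 2 mM, sonicated 15 min, centrifuged 13000 rpm for 6 min. Clear supernatant diluted 2-fold with water, recentrifuged and injected on HPLC. Peak area compared with a DMSO standard solution of the compound, correcting for dilution and injection volume.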

HCT-116 = assay: Antitumor activity against human HCT116 cells xenografted in Rag1 knockout mouse assessed as tumor growth delay at 20 mg/kg, ip QD measured on day 10 relative to untreated control; format: functional; details: route intraperitoneal
In short: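 Male Rag1−/− mice (age-matched, SPF) inoculated s.c. with 5 × 10⁶ HCT-116 cells in PBS. Dosing started at ~150 mm³ tumours: q.d. i.p. in 7.5% DMSO, 42.5% PEG-400, 20% 2-hydroxypropyl-β-cyclodextrin, 30% water; controls received vehicle. Volume = (L × w²) × π/6, measured three times weekly; bodyweight daily. Treatment stopped if mean weight loss >15%; 1-way ANOVA with Holm–Sidak.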

Sequence of Phosphatidylinositol 4,5-bisphosphate 3-kinase catalytic subunit alpha isoform (P42336 whole entry, canonical isoform): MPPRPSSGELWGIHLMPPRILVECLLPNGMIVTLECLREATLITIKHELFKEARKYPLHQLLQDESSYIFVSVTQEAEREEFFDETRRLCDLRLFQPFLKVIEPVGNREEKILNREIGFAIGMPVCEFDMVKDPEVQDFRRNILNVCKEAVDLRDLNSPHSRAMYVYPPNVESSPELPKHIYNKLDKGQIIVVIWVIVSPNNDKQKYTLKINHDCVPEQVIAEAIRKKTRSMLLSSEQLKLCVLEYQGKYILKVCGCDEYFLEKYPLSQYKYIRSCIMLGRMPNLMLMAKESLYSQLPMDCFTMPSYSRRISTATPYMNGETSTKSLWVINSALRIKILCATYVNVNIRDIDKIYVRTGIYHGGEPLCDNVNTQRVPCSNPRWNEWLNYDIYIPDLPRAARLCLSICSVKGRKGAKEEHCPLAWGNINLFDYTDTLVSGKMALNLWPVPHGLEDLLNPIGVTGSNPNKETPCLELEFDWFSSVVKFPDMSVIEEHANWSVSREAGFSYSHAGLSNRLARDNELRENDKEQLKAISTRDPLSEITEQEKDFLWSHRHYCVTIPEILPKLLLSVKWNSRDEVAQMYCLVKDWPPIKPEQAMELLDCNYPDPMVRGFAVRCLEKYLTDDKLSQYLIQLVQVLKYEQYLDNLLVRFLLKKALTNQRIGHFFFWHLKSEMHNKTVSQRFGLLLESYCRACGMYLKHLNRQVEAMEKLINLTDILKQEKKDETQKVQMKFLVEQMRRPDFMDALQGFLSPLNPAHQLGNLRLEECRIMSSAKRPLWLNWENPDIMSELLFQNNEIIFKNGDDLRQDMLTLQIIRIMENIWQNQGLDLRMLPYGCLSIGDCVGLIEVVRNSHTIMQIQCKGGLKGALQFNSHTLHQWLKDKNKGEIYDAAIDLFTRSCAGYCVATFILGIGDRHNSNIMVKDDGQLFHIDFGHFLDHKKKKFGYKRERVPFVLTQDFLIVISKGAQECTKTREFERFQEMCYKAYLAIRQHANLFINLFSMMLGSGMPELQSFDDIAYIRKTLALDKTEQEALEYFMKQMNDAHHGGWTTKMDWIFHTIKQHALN

For `CCc1ccc([N+](=O)[O-])cc1S(=O)(=O)N(C)/N=C/c1cnn2ccc(C#N)cc12`, which IC50 [1] is on record?
Its IC50 is 1.5 nM.

What about the IC50 [2] of the same molecule?
Its IC50 is 280 nM.

And the IC50 [3]?
Its IC50 is 13 nM.

And the IC50 [4]?
Its IC50 is 170 nM.

What about the IC50 [5] of the same molecule?
Its IC50 is 80 nM.

With `CCN(/N=C/c1cnn2ccc(C#N)cc12)S(=O)(=O)c1cc([N+](=O)[O-])ccc1C` as the molecule, how does the IC50 [1] read?
The IC50 was 0.5 nM.

And the IC50 [2]?
The IC50 was 62 nM.

And the IC50 [3]?
The IC50 was 9.3 nM.

And the IC50 [4]?
The IC50 was 30 nM.

And the IC50 [5]?
The IC50 was 90 nM.

What about the solubility [6] of the same molecule?
Its solubility is 0.2 µg/mL (≈ 0.485 µM).

Which IC50 [1] does the source give for `Cc1ccc([N+](=O)[O-])cc1S(=O)(=O)N(CCN(C)C)/N=C/c1cnn2ccc(C#N)cc12` here?
The IC50 was 77 nM.

And the IC50 [2]?
The IC50 was 490 nM.

What about the IC50 [3] of the same molecule?
The IC50 was 180 nM.

And the IC50 [4]?
The IC50 was 360 nM.

And the IC50 [5]?
The IC50 was 390 nM.

With `Cc1ccc(C(F)(F)F)cc1S(=O)(=O)N(C)/N=C/c1cnn2ccc(C#N)cc12` as the molecule, how does the IC50 [1] read?
The IC50 was 21 nM.

And the IC50 [2]?
The IC50 was 60 nM.

And the IC50 [3]?
The IC50 was 35 nM.

And the IC50 [4]?
The IC50 was 980 nM.

And the IC50 [5]?
Its IC50 is 1300 nM.

For `Cc1ccc([N+](=O)[O-])cc1S(=O)(=O)N(CCN1CCOCC1)/N=C/c1cnn2ccc(C#N)cc12`, which IC50 [1] is on record?
Its IC50 is 4.5 nM.

And the IC50 [2]?
Its IC50 is 230 nM.

What about the IC50 [3] of the same molecule?
The IC50 was 10 nM.

What about the IC50 [4] of the same molecule?
Its IC50 is 500 nM.

What about the IC50 [5] of the same molecule?
Its IC50 is 540 nM.

With `CN(/N=C/c1cnn2ccc(C#N)cc12)C(=O)c1cccc([N+](=O)[O-])c1` as the molecule, how does the IC50 [1] read?
Its IC50 is 11 nM.

What about the IC50 [2] of the same molecule?
The IC50 was 67 nM.

And the IC50 [3]?
The IC50 was 16 nM.

And the IC50 [4]?
The IC50 was 1800 nM.

What about the IC50 [5] of the same molecule?
The IC50 was 6000 nM.

Which IC50 [1] does the source give for `CN(/N=C/c1cnn2ccc(C#N)cc12)S(=O)(=O)c1cc([N+](=O)[O-])ccc1F` here?
Its IC50 is 4.7 nM.

What about the IC50 [2] of the same molecule?
The IC50 was 44 nM.

And the IC50 [3]?
The IC50 was 120 nM.

What about the IC50 [4] of the same molecule?
The IC50 was 480 nM.

What about the IC50 [5] of the same molecule?
The IC50 was 400 nM.

With `Cc1ccc([N+](=O)[O-])cc1CN(C)/N=C/c1cnn2ccc(C#N)cc12` as the molecule, how does the IC50 [1] read?
The IC50 was 40 nM.

What about the IC50 [2] of the same molecule?
Its IC50 is 79 nM.

What about the IC50 [3] of the same molecule?
The IC50 was 37 nM.

And the IC50 [4]?
The IC50 was 1700 nM.

And the IC50 [5]?
Its IC50 is 1900 nM.

Which IC50 [1] does the source give for `Cc1ccc(S(C)(=O)=O)cc1S(=O)(=O)N(C)/N=C/c1cnn2ccc(C#N)cc12` here?
The IC50 was 350 nM.

And the IC50 [2]?
Its IC50 is 830 nM.

And the IC50 [3]?
The IC50 was 200 nM.

What about the IC50 [4] of the same molecule?
Its IC50 is 500 nM.

What about the IC50 [5] of the same molecule?
Its IC50 is 620 nM.

Which IC50 [1] does the source give for `Cc1ccc(Cl)cc1S(=O)(=O)N(C)/N=C/c1cnn2ccc(C#N)cc12` here?
The IC50 was 13 nM.

What about the IC50 [2] of the same molecule?
Its IC50 is 360 nM.

And the IC50 [3]?
Its IC50 is 230 nM.

And the IC50 [4]?
Its IC50 is 670 nM.

And the IC50 [5]?
Its IC50 is 540 nM.

For `Cc1ccccc1S(=O)(=O)N(C)/N=C/c1cnn2ccc(C#N)cc12`, which IC50 [1] is on record?
The IC50 was 700 nM.

What about the IC50 [2] of the same molecule?
Its IC50 is greater than 1000 nM.

What about the IC50 [3] of the same molecule?
Its IC50 is 2000 nM.

What about the IC50 [4] of the same molecule?
Its IC50 is greater than 20000 nM.

What about the IC50 [5] of the same molecule?
Its IC50 is 12000 nM.

With `Cc1cc([N+](=O)[O-])ccc1S(=O)(=O)N(C)/N=C/c1cnn2ccc(C#N)cc12` as the molecule, how does the IC50 [1] read?
Its IC50 is 65 nM.

And the IC50 [2]?
The IC50 was greater than 1000 nM.

What about the IC50 [3] of the same molecule?
The IC50 was greater than 1000 nM.

What about the IC50 [4] of the same molecule?
Its IC50 is greater than 20000 nM.

What about the IC50 [5] of the same molecule?
The IC50 was greater than 20000 nM.

Which IC50 [1] does the source give for `CCN(CC)CCN(/N=C/c1cnn2ccc(C#N)cc12)S(=O)(=O)c1cc([N+](=O)[O-])ccc1C` here?
The IC50 was 82 nM.

What about the IC50 [2] of the same molecule?
The IC50 was greater than 1000 nM.

What about the IC50 [3] of the same molecule?
Its IC50 is 110 nM.

And the IC50 [4]?
Its IC50 is 3500 nM.

What about the IC50 [5] of the same molecule?
Its IC50 is 1700 nM.

For `Cc1ccc([N+](=O)[O-])cc1S(=O)(=O)N(C)/N=C/c1cnn2ccc(C#N)cc12`, which IC50 [5] is on record?
Its IC50 is 1400 nM.

What about the solubility [6] of the same molecule?
The solubility was 0.1 µg/mL (≈ 0.251 µM).

And the Activity (HCT-116)?
Its Activity is 21.2%.

With `CN(C)c1ccc([N+](=O)[O-])cc1S(=O)(=O)N(C)/N=C/c1cnn2ccc(C#N)cc12` as the molecule, how does the IC50 [1] read?
Its IC50 is 2.2 nM.

And the IC50 [2]?
Its IC50 is 44 nM.

What about the IC50 [3] of the same molecule?
The IC50 was 24 nM.

What about the IC50 [4] of the same molecule?
The IC50 was 40 nM.

And the IC50 [5]?
Its IC50 is 100 nM.

And the solubility [6]?
The solubility was 0.5 µg/mL (≈ 1.17 µM).

What does the source list for `Cc1ccc([N+](=O)[O-])cc1C(=O)N(C)/N=C/c1cnn2ccc(C#N)cc12`?
IC50 [1]: 17 nM; IC50 [2]: 68 nM; IC50 [3]: 8.6 nM; IC50 [4]: > 20000 nM; IC50 [5]: > 20000 nM
